A selection: hits, their analogues and other compounds. The true share with any hit is near 9.6%.
Lmaj promast: inhibitors of Leishmania major promastigote growth; hit rate 9% among 200,000; AID 1063; inhibition, % at 10 µM; Leishmania major promastigotes, resazurin fluorescence viability; in the data active = inhibition above about 50%;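 note: promastigotes grown with compound for 44 hours at 28 °C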
bCat KO growth: beta-catenin-lacking colon tumor cell growth suppression; HCT116 beta-catenin knockout viability, CellTiter-Glo, 60 h; hits give low values; viability, % at 10 µM; hit rate 1.5% among 140,000; AID 818;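 active = viability at or under a set limit, the compound median less 4 SD, cut at about 6% in these data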;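 note: 0% = Hyamine 1622 control at 20 µM and 100% = untreated cell control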
PMI act satM6P: activators of human phosphomannose isomerase at near-saturating mannose 6-phosphate; coupled PMI enzyme assay, resazurin fluorescence, 20 min; hits give high values; 1 = untreated enzyme, 0 = substrate-free blank; activation factor at 20 µM; hit rate 0.34% among 190,000;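 active = activation factor of 2 or more at 20 µM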
Target sequence (P34949 whole entry, looked up): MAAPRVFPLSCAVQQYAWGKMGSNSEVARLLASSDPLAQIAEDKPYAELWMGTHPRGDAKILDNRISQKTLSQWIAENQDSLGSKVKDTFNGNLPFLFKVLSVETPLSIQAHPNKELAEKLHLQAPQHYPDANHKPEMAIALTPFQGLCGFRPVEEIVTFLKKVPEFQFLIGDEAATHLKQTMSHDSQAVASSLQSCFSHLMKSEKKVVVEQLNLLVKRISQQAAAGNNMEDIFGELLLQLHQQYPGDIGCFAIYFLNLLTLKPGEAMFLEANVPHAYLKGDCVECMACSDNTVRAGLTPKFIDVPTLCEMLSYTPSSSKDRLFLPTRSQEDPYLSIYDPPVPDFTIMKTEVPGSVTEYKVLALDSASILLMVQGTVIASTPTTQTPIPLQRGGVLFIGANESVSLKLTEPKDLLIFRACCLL
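Material: human phosphomannose isomerase with PGI, G6PDH, diaphorase coupling enzymes / Reagent: Man-6-P substrate 1.0 mM / Dosing: single compound dose of 20 µM, 1% DMSO final / Incubation: enzyme reaction with compound 20 min at room temperature / Signal: resorufin fluorescence (Ex 544/Em 590 nm) from resazurin via diaphorase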
HCT116 PTEN-null: growth suppressors of cells with PTEN tumor suppressor deletion; hit rate 1.2% among 140,000; HCT116 PTEN-null viability, CellTiter-Glo, 60 h; hits give low values; viability, % at 10 µM;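 active = viability at or below a set limit, 4 SD under the median of all tested compounds, cut at about 3.7% in these data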;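 note: PTEN knockout HCT116 line with beta catenin targeted HCT116 as companion control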
PMI act: activators of human phosphomannose isomerase; purified human PMI, coupled resazurin fluorescence, 20 min; hits give high values; 1 = vehicle control, 0 substrate-free wells; activation factor at 20 µM; hit rate 0.005% among 190,000;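 active = activation factor of 2 or more at 20 µM, relative to plate controls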
An asterisk follows results filed as active; x = no result given.

SMILES	Lmaj promast	bCat KO growth	PMI act satM6P	HCT116 PTEN-null	PMI act
CC1CCN(c2nc(-c3ccncc3)nc3ccccc23)CC1	99*	53	1	52	1
COc1cccc(C(=O)NC(=S)Nn2cnnc2)c1OC	-6	x	1	x	0.7
Cc1ccccc1NC(=O)C(=Cc1ccc(C(=O)O)cc1)C(=O)Nc1ccccc1C	23	x	1.1	x	1.3
CCOc1ccc(Cn2c(O)cc(=O)[nH]c2=O)cc1	-3	92	1	100	1
COc1ccccc1-n1cc(CN2CCN(C3CCCCC3)C(CCO)C2)cn1 (stereo unspecified)	7	x	1.1	x	1
O=C(Cc1ccc(Cl)cc1Cl)Nc1ccc(OC(F)F)c(Cl)c1	53*	87	1.1	80	1.1
CNc1nc(N(C)C)nc(N(C)C)n1	-2	111	1.1	99	1.1
COc1ccccc1N1CCN(CCCCCCOc2ccc(F)cc2)CC1	22	48	1.2	54	1.3
COc1ccc(C(=O)N/N=C/C(Br)=C/c2ccccc2)cc1	-3	100	1	104	0.9
CCC(c1nnnn1CCc1ccccc1)N(Cc1ccco1)Cc1cc2cccc(C)c2[nH]c1=O (stereo unspecified)	99*	60	1	50	0.9
COc1ccc(C2CC(c3cccc(Cl)c3)n3nc(N)nc3N2)cc1 (stereo unspecified)	62*	83	0.9	86	0.9
CN(C)/N=C/C=C1\CCC/C(=C\c2ccc(F)c(F)c2)C1=O	97*	x	0.8	x	1
CC1CN(S(=O)(=O)c2ccc(C(=O)Nc3sc4c(c3C(N)=O)CCN(C)C4)cc2)CC(C)O1 (stereo unspecified)	1	92	0.9	115	1
CCOC(=O)C1=C(C)NC(C)=C(C(=O)OCC)C1C(=O)OCC(=O)N(CC)C1CCS(=O)(=O)C1 (stereo unspecified)	-2	x	1	x	1
CC(=O)Nc1ccc(C2=NN(C)C(=NCc3ccccc3)SC2)cc1	67*	x	1.2	x	1.3
COCCOC(=O)C1=C(N)OC2=C(C(=O)CC(C)(C)C2)C1c1cccnc1 (stereo unspecified)	82*	88	1	106	0.9
CCN1C(=O)c2ccccc2Sc2ccc(C(=O)NCCN3CCOCC3)cc21	-7	100	1	100	1.1
COc1ccc(-c2ccc(C#N)c(SCC(=O)NCCc3ccccc3)n2)cc1OC	-4	5.7*	1	4	1
COc1ccc(/C=N/n2c(SC)nnc2-c2ccccc2)cc1C	63*	80	1	68	0.9
COc1ccccc1CNC(=O)CSc1ccc(-c2ccncc2)nn1	94*	x	1	x	1
Cc1nnc(NC(=O)c2csc3c2CCC(C)C3)s1 (stereo unspecified)	4	x	0.9	x	0.9
COc1ccc(C(=O)Oc2ccc(C(=S)N3CCOCC3)cc2)cc1	27	x	0.8	x	0.5
Cc1ccc(-n2c(C)cc(C(=O)COC(=O)C3=NNC(=O)CC3)c2C)cc1	95*	95	1	94	0.9
Cc1cccc(-c2nnn3c2nc(NCCc2ccc(S(N)(=O)=O)cc2)c2ccccc23)c1	46	42	1	26	1
CCN1/C(=C/c2ccc3cccc(C)c3[n+]2CC)Sc2ccccc21	101*	1.7*	1.1	2.0*	1
SMILES	Lmaj promast	bCat KO growth	PMI act satM6P	HCT116 PTEN-null	PMI act
CCC(C)(C)n1nnnc1CN1CCC(c2nc3ccc(C)cc3[nH]2)CC1	4	20	1	38	1
Cc1onc(-c2c(F)cccc2Cl)c1C(=O)NC(=S)NC1CCS(=O)(=O)C1 (stereo unspecified)	-9	91	1	98	1
O=C(N/N=C/c1ccc([N+](=O)[O-])o1)c1cc(-c2cccc(Br)c2)nc2ccccc12	100*	1.8*	1.1	1.7*	1.1
COCCn1c(=NC(=O)c2ccc3c(c2)OCCO3)sc2cc(S(N)(=O)=O)ccc21	2	x	1	x	1
CCOC(=O)c1cnc2ccc(OC)cc2c1NCc1ccccc1	69*	41	0.7	54	0.9
CCOCCCNC(=O)CCCOc1ccccc1	-13	86	1	81	1
Cn1nnnc1SC(C(=O)Nc1cccc(C(F)(F)F)c1)c1ccccc1 (stereo unspecified)	62*	85	0.8	89	0.8
CCn1c(C)nc2cc(C(=O)N/N=C/c3cccc(OC)c3O)ccc21	94*	x	1.1	x	0.9
CC(C)N(C(=O)CSc1nnc(CSc2ncccn2)n1C)C(C)C	-4	x	1	x	1.1
CC(C)(C)n1nnnc1C(c1ccc(C(F)(F)F)cc1)N(Cc1ccc(F)cc1)Cc1ccco1 (stereo unspecified)	77*	8	0.9	11	0.8
OC(COC1CCCCC1)CN1CCN(c2ccccc2)CC1 (stereo unspecified)	20	95	0.9	88	0.9
COc1ccc(S(=O)(=O)Nc2ccc3c(c2)OCCO3)cc1Cl	71*	87	0.9	84	0.9
CCOC(=O)c1cccnc1SCC(=O)Nc1ccc(C)cc1	2	x	1	x	1
CC(=O)c1cccc(NC(=O)C(OC(=O)/C=C/c2ccc3c(c2)OCO3)c2ccccc2)c1 (stereo unspecified)	1	96	0.9	88	0.9
Cc1ccc2[nH]c3c(c2c1)CN(C(=O)CN1CCN(Cc2ccc4c(c2)OCO4)CC1)CC3	95*	72	1	77	1.1
Oc1ccccc1N=Nc1ccccc1O	100*	x	1.1	x	1.3
O=C(/C=C/c1ccccc1)CC(O)(c1ccccc1)C(F)(F)C(F)F (stereo unspecified)	100*	2.8*	1	x	0.9
Cc1ccc(S(=O)(=O)N2CCC(=O)N(C(COCc3ccc(Cl)cc3)Cc3ccccc3)CC2)cc1 (stereo unspecified)	34	70	0.9	75	0.9
CCOc1ccc(N(CC)S(=O)(=O)c2ccc3c(c2)n(C)c(=O)c(=O)n3C)cc1	9	73	1	80	1
Fc1ccccc1Cc1noc(CN2CCN(Cc3ccc4c(c3)OCO4)CC2)n1	84*	x	1	x	0.9
Cc1cccc2c(=O)c(C(=O)NCCCN3CCOCC3)c[nH]c12	3	96	1	101	1
CC(C)N(C(=O)c1sc2cc([N+](=O)[O-])ccc2c1Cl)C(C)C	97*	99	1.1	92	1
CC1CC(C)CN(CCOc2ccc(Br)cc2)C1 (stereo unspecified)	82*	83	1.2	90	1.2
CCc1nnc(NC(=O)Cc2ccc(Br)cc2)s1	0	x	0.9	x	0.9
CCC(CC)NCc1ccc2c(c1)c1ccccc1n2CC	95*	x	1.1	x	0.7
CC(C)(C)NC(=O)COC(=O)c1ccc(NC(=O)CC#N)cc1	-2	x	1.1	x	1
CCCCN=CC1=C(O)CC(c2ccccc2)CC1=O (stereo unspecified)	-7	x	0.9	x	0.9
